TAAR1 agonist: human TAAR1 agonism; CHO RD-HGA16 TAAR1, Fluo-8 calcium fluorescence; vehicle wells 0%, saturating PEA agonist 100%; activation, % at 3 µM; 360,000 compounds, 0.99% hits; AID 624467;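 active = activation above the mean activation of all test compounds in the run plus 3 SD, cut at about 38% in these data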
Target sequence (Q96RJ0 whole entry, looked up): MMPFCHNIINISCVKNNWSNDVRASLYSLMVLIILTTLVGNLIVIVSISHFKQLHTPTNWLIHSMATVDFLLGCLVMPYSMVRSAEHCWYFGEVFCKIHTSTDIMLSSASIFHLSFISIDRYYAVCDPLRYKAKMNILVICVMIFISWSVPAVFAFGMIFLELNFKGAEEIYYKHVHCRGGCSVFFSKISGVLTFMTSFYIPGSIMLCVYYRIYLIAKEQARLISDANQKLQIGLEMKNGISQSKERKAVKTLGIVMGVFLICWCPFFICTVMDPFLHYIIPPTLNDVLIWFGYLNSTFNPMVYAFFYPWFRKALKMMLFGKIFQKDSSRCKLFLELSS
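Benchmarks: low control DMSO, high control PEA (EC100); System: CHO RD-HGA16 cells carrying human TAAR1 plus Gα16; Detection: Fluo-8 fluorescence, 5 s baseline then 140 s kinetic read; Schedule: 17-24 h plating, Fluo-8 75 min 37 °C, 30 min RT; Read-out basis: % activation from peak over basal fluorescence ratio, DMSO-to-PEA scaled.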
TAAR1 antagonist: antagonists of human TAAR1. Q96RJ0. CHO RD-HGA16 TAAR1, Fluo-8 calcium fluorescence, antagonist. inhibition, % at 3 µM. 360,000 compounds, 1.5% hits. AID 624466;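 active = inhibition above a per-plate cutoff, the mean inhibition of test compounds on that plate plus 3 SD, cut at about 49% in these data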;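 also: 0% = DMSO plus EC80 beta-PEA response and 100% = DMSO alone without agonist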
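Test system – hTAAR1-expressing CHO RD-HGA16 cells, Gα16-coupled · Reagent – β-PEA at EC80 concentration, post-compound challenge · Compound dosing – 3 µM, single point · Timing – 140 s kinetic read after compound, 140 s after agonist · Detection – Fluo-8 intracellular calcium dye fluorescence, real-time kinetic reads · Control set – DMSO and EC80 PEA controls · Repeats – n of 1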
OXTR agonist: activates the human oxytocin receptor | activation, % at 3 µM | P30559 | CHO-OTR cells, Fluo-8 calcium fluorescence; normalized: DMSO 0%, oxytocin 100% | 320,000 compounds, 0.32% hits;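 active = activation above the mean of all tested compounds plus 3 SD, cutoff set per screening run, cut at about 20% in these data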;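 also: peak over basal fluorescence ratio from a 100 s FLIPR kinetic read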
V1R ag counter: counter-screen for oxytocin receptor agonists: human V1a receptor agonists; P37288; CHO-V1R cells, Fluo-8 calcium fluorescence, agonist mode; 0% DMSO, 100% 3 nM vasopressin; activation, % at 3 µM; 320,000 compounds, 0.25% hits; AID 2797;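 active = activation above the mean activation of all tested compounds plus 3 SD, per screening run, cut at about 20% in these data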;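 also: signal is peak over basal fluorescence ratio across a 100 second FLIPR read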
OXTR potentiate: potentiates the human oxytocin receptor response. activation, % at 3 µM. 320,000 compounds, 0.061% hits. AID 2445. CHO-OTR cells, Fluo-8 calcium fluorescence, potentiator mode; 0% = oxytocin EC15, 100% = EC100. P30559;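 active = activation above that plate's cutoff, the mean activation of tested compounds plus 3 SD, cut at about 6.6% in these data, passing the limit was not always enough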;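 also: 100% uses oxytocin at 75 nM as the full agonist control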
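Material: CHO-OTR cells, human receptor; compound dosing: single dose, 3.0 µM nominal final compound concentration; schedule: 6 min compound pre-incubation at room temperature, 100 s kinetic read; measured by: kinetic Fluo-8 calcium fluorescence; read-out basis: % activation vs EC15 and EC100 oxytocin; controls: EC15 oxytocin alone as 0%, 75 nM oxytocin as 100%; replicates: singlicate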
TAAR1 ag conf: confirmation of human TAAR1 agonists; shares compounds with TAAR1 agonist; CHO RD-HGA16 TAAR1, Fluo-8 calcium fluorescence; scaled: DMSO 0%, maximal phenethylamine 100%; activation, % at 3 µM; 2,400 compounds, 82% hits; AID 651783;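 active = activation above a cutoff set at the run's mean compound activation plus 3 SD, cut at about 39% in these data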
Ga16 nonsel ag: nonselective agonism, TAAR1 counter-screen | shares compounds with TAAR1 agonist | CHO-Ga16 parental, Fluo-8 calcium fluorescence; normalized to maximal ATP response, DMSO zero | 2,400 compounds, 50% hits | AID 651787 | activation, % at 3 µM;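 active = activation above the run cutoff, the mean activation over all tested wells plus 3 SD, cut at about 12% in these data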;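 also: 0% = DMSO wells and 100% = maximal ATP response on the peak over basal ratio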
TAAR1 desens: TAAR1 response desensitization, agonist counter-screen; 2,400 compounds, 46% hits; inhibition, % at 3 µM; CHO RD-HGA16 hTAAR1, Fluo-8 calcium, beta-PEA response inhibition; AID 651951; shares compounds with TAAR1 agonist;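 active = inhibition above the run cutoff, the mean inhibition of all test compounds plus 3 SD, cut at about 49% in these data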;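 also: beta-PEA stimulus applied at its EC80; loss of beta-PEA calcium signal after compound pretreatment read as receptor desensitization; 0% = DMSO with beta-PEA at EC80 and 100% = DMSO alone without agonist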
Ga16 nonsel ant: counter-screen for TAAR1 agonists: nonselective Ga16 antagonists; shares compounds with TAAR1 agonist; CHO-Ga16 ATP-induced calcium, Fluo-8 fluorescence; inhibition, % at 3 µM; 2,400 compounds, 39% hits; AID 651952;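 active = inhibition above the plate's mean compound inhibition plus 3 SD, computed per plate, cut at about 22% in these data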;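 also: 0% = EC80 ATP with DMSO and 100% = DMSO wells without ATP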
Active calls of the source: *; nt = no result given. Most compounds without a hit are left out; they make up all but 2.3% or so of the library.

SMILES | TAAR1 agonist | TAAR1 antagonist | OXTR agonist | V1R ag counter | OXTR potentiate | TAAR1 ag conf | Ga16 nonsel ag | TAAR1 desens | Ga16 nonsel ant
COc1cc(CN2CCNC(=O)C2CC(=O)NCc2csc(C(C)C)n2)cc(OC)c1 (centres undefined) | -1.9 | -21.2 | 0.1 | -0.3 | -3.0 | nt | nt | nt | nt
Cc1cccc(C)c1Nc1c(-c2ccccn2)nc2ccccn12 | 17.3 | -50.3 | -0.6 | -0.9 | -3.2 | nt | nt | nt | nt
O=c1oc2c(O)cccc2cc1-c1nc2ccccc2[nH]1 | 83.2* | 8.7 | nt | nt | nt | 92.9* | 89.5* | 45.7 | 29.1*
O=[N+]([O-])c1[nH]cnc1/C=C/c1ccccc1 | nt | nt | 0.9 | 4.0 | -5.5 | nt | 3.4 | nt | 13.4
Cc1cc(-c2n[nH]c(=S)n2/N=C/c2ccc(Cl)c([N+](=O)[O-])c2)n[nH]1 | 4.3 | -22.5 | 0.3 | -0.1 | -4.8 | nt | nt | nt | nt
O=C(c1cc(-c2ccc(O)cc2)on1)N1CCc2ccccc2C1 | 71.5* | 33.0 | 7.4 | 6.8 | -8.7 | 91.1* | 17.2* | 67.1* | 10.5
COc1cccc(C(=O)NCc2ccc3c(c2)OCO3)c1OC | 2.7 | -14.4 | nt | nt | nt | nt | nt | nt | nt
Cc1ccc(NS(=O)(=O)c2ccc(C(=O)N3CC(C)CC(C)C3)cc2)cc1 (centres undefined) | 140.8* | 102.5* | 69.4* | 42.9* | -22.1 | 128.3* | 91.3* | 105.7* | 88.6*
Brc1ccc(C2=CC(c3cccs3)n3ncnc3N2)cc1 (centres undefined) | 164.4* | 110.2* | 74.5* | 75.4* | -26.9 | 36.2 | 50.9* | 61.8* | 57.3*
CCc1nc2c(c(=O)c3ccccc3n2C)c(=O)n1C1CCCCCC1 | 65.6* | -2.6 | 47.4* | 87.9* | -18.4 | 74.0* | 55.0* | 30.2 | 12.6
Cc1nn(C)cc1C=NCCOCc1ccccc1 | 43.7* | 7.2 | -0.8 | -0.1 | -9.8 | 66.1* | 3.1 | 11.9 | -4.7
CCC(C)NC(=O)C(=O)NCc1ccccn1 (centres undefined) | 1.9 | 2.9 | 0.7 | -0.3 | -4.6 | nt | nt | nt | nt
CCc1sc(C(=O)Nc2cccnc2)cc1Br | 64.9* | 22.5 | 7.5 | 0.2 | -8.0 | 48.1* | 32.6* | 16.0 | 10.9
COC(=O)[C@H](Cc1ccccc1)N[C@H](c1ccc(OC)cc1)[C@@H](O)Cc1ccccc1 | -0.2 | 6.5 | nt | nt | nt | nt | nt | nt | nt
Cc1c(C(=O)N2CCN(c3ccccc3)CC2)sc2ncnc(N3CCN(c4ccccn4)CC3)c12 | 0.9 | 15.4 | 0.7 | 0.7 | -7.9 | nt | nt | nt | nt
O=C1[C@H]2[C@H](ON3CCCC[C@H]23)C(=O)N1c1ccc(Cl)cc1 | 7.0 | 8.2 | -1.4 | -0.5 | -6.4 | nt | nt | nt | nt
CCn1c(=O)c(C(=O)NNC(=O)c2ccccc2F)c(O)c2ccccc21 | 101.6* | 51.9* | 28.0* | 51.9* | -10.5 | 98.9* | 88.6* | 56.1* | 59.9*

Screening data as filed in PubChem BioAssay.
